From PubChem BioAssay
Hits are enriched below; roughly 2.3% of the tested compounds scored in any of these assays.
OXTR potentiator: human OXTR potentiation; P30559; CHO-OTR cells, Fluo-8 calcium fluorescence, potentiator mode; 0% = oxytocin EC15, 100% = EC100; activation, % at 3 µM; 320,000 tested, 0.061% active; AID 2445;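 active = activation above that plate's cutoff, the mean activation of tested compounds plus 3 SD, cut at about 6.6% in these data, passing the limit was not always enough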;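 also: 100% uses oxytocin at 75 nM as the full agonist control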
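Material: CHO-OTR cells, human receptor; compound dosing: single dose, 3.0 µM nominal final compound concentration; schedule: 6 min compound pre-incubation at room temperature, 100 s kinetic read; measured by: kinetic Fluo-8 calcium fluorescence; read-out basis: % activation vs EC15 and EC100 oxytocin; controls: EC15 oxytocin alone as 0%, 75 nM oxytocin as 100%; replicates: singlicate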
V1aR counter: counter-screen for oxytocin receptor agonists: human V1a receptor agonists; P37288; CHO-V1R cells, Fluo-8 calcium fluorescence, agonist mode; 0% DMSO, 100% 3 nM vasopressin; activation, % at 3 µM; 320,000 tested, 0.25% active;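 active = activation above the mean activation of all tested compounds plus 3 SD, per screening run, cut at about 20% in these data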;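 also: signal is peak over basal fluorescence ratio across a 100 second FLIPR read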
TAAR1 antagonist: antagonists of human TAAR1; Q96RJ0; AID 624466; inhibition, % at 3 µM; 360,000 tested, 1.5% active; CHO RD-HGA16 TAAR1, Fluo-8 calcium fluorescence, antagonist;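 active = inhibition above a per-plate cutoff, the mean inhibition of test compounds on that plate plus 3 SD, cut at about 49% in these data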;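 also: 0% = DMSO plus EC80 beta-PEA response and 100% = DMSO alone without agonist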
Target sequence (Q96RJ0 whole entry, looked up): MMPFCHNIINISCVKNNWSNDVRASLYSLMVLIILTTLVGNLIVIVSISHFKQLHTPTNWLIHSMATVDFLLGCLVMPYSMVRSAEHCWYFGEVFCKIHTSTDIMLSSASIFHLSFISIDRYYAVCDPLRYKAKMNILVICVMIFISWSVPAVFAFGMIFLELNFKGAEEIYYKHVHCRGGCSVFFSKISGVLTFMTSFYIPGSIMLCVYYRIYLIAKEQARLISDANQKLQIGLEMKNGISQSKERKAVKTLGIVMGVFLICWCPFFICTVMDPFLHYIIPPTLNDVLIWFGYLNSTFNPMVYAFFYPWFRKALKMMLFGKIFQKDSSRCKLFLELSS
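System: CHO RD-HGA16 cells bearing hTAAR1. Reagent: EC80 β-phenethylamine stimulus. Schedule: seeding 17-24 h prior, 75-min 37 °C, 30-min RT dye loading. Signal: Fluo-8 intracellular calcium dye fluorescence, real-time kinetic reads. Read-out: % inhibition from peak post-agonist over basal fluorescence ratio. Benchmarks: vehicle wells and EC80 agonist wells. Replicates: n of 1.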
OXTR agonist: activates the human oxytocin receptor; P30559; CHO-OTR cells, Fluo-8 calcium fluorescence; normalized: DMSO 0%, oxytocin 100%; activation, % at 3 µM; 320,000 tested, 0.32% active;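 active = activation above the mean of all tested compounds plus 3 SD, cutoff set per screening run, cut at about 20% in these data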;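 also: peak over basal fluorescence ratio from a 100 s FLIPR kinetic read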
TAAR1 ag: agonists of human TAAR1; AID 624467; Q96RJ0; activation, % at 3 µM; CHO RD-HGA16 TAAR1, Fluo-8 calcium fluorescence; vehicle wells 0%, saturating PEA agonist 100%; 360,000 tested, 0.99% active;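 active = activation above the mean activation of all test compounds in the run plus 3 SD, cut at about 38% in these data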
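System: CHO-derived RD-HGA16 cells with stable Gα16 and human TAAR1 / Times: 17-24 h plating, Fluo-8 75 min 37 °C, 30 min RT / Technique: calcium-sensitive Fluo-8 signal, excitation 470-495, emission 515-575 nm / Measure: % activation relative to PEA EC100 response / Benchmarks: DMSO and PEA EC100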
TAAR1 ag conf: human TAAR1 agonism, confirmed. AID 651783. activation, % at 3 µM. 2,400 tested, 82% active. shares compounds with TAAR1 ag. CHO RD-HGA16 TAAR1, Fluo-8 calcium fluorescence; scaled: DMSO 0%, maximal phenethylamine 100%;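 active = activation above a cutoff set at the run's mean compound activation plus 3 SD, cut at about 39% in these data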
Ga16 ag counter: nonselective agonist in parental cells, TAAR1 agonist counter-screen; shares compounds with TAAR1 ag; CHO-Ga16 parental, Fluo-8 calcium fluorescence; normalized to maximal ATP response, DMSO zero; activation, % at 3 µM; 2,400 tested, 50% active; AID 651787;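 active = activation above the run cutoff, the mean activation over all tested wells plus 3 SD, cut at about 12% in these data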;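 also: 0% = DMSO wells and 100% = maximal ATP response on the peak over basal ratio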
TAAR1 desensitize: human TAAR1 agonist that also desensitizes the receptor; shares compounds with TAAR1 ag; CHO RD-HGA16 hTAAR1, Fluo-8 calcium, beta-PEA response inhibition; inhibition, % at 3 µM; 2,400 tested, 46% active;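 active = inhibition above the run cutoff, the mean inhibition of all test compounds plus 3 SD, cut at about 49% in these data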;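 also: beta-PEA stimulus applied at its EC80; loss of beta-PEA calcium signal after compound pretreatment read as receptor desensitization; 0% = DMSO with beta-PEA at EC80 and 100% = DMSO alone without agonist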
Ga16 antag count: nonselective Ga16 antagonist in TAAR1 agonist counter-screen. inhibition, % at 3 µM. CHO-Ga16 ATP-induced calcium, Fluo-8 fluorescence. shares compounds with TAAR1 ag. 2,400 tested, 39% active;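 active = inhibition above the plate's mean compound inhibition plus 3 SD, computed per plate, cut at about 22% in these data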;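 also: 0% = EC80 ATP with DMSO and 100% = DMSO wells without ATP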
An asterisk follows results filed as active; . = not tested or not shown.

SMILES	OXTR potentiator	V1aR counter	TAAR1 antagonist	OXTR agonist	TAAR1 ag	TAAR1 ag conf	Ga16 ag counter	TAAR1 desensitize	Ga16 antag count
COc1ccc(NS(=O)(=O)c2ccc(C(=O)N3CCC(C)CC3)cc2)cc1	-13.1	24.4*	26.5	39.5*	91.3*	76.5*	40.2*	39.5	26.3*
COC(=O)[C@]12C[C@H](CC(=O)NCc3cccs3)C(=O)N(Cc3ccccc3)C1=C[C@H](C1CCCC1)O[C@@H]2C	.	.	-16.2	.	-1.3	.	.	.	.
CCCCCCCC[n+]1cccc(C(=O)N(CC)CC)c1	-1.8	0.8	9.9	0.2	7.2	.	.	.	.
O=C(O)c1ccccc1-c1ccc(/C=C/c2cc(C(F)(F)F)[nH]c(=O)n2)o1	.	.	32.8	.	236.9*	69.0*	117.2*	24.9	27.6*
N#CC(=C1C=C(Br)C(=NO)C=C1Cl)c1cccc2ccccc12	.	.	-20.6	.	0.1	.	.	.	.
c1ccc(COCc2ccccc2)cc1	.	.	-9.8	.	0.6	.	.	.	.
O=C(Nc1ccc(N2CCN(C(=O)c3cccs3)CC2)c(Cl)c1)c1ccco1	-8.3	4.7	3.6	1.5	12.6	.	.	.	.
C=CCN1C[C@@H](COCc2ccccc2)OCCS1(=O)=O	.	.	-14.2	.	0.6	.	.	.	.
O=S(=O)(CCNCCc1ccccc1)NC1CCCCC1	.	.	13.0	.	42.5*	59.8*	0.9	17.3	-1.7
COc1cc(OC)c2c(=O)c3c(C(=O)O)c(O)ccc3oc2c1	.	.	-15.9	.	0.4	.	.	.	.
C=CC[C@H](CC(=O)NCCO)C(=O)NC[C@H](OC(=O)[C@@H](CC=C)Cc1ccc(F)cc1)c1ccccc1	-4.2	-0.5	29.3	-1.3	9.3	.	.	.	.
Clc1ccc2nc(N3CCNCC3)nc(-c3ccccc3)c2c1	-4.2	0.3	-4.8	3.8	56.6*	58.1*	28.5*	33.7	14.4
COc1ccc(-c2cc(C(=O)N3CCCC3)c3ccccc3n2)cc1	-1.2	3.3	15.7	-0.1	7.2	.	.	.	.
CC(=O)c1cccc(NC(=S)NC(=O)Cc2ccc(Cl)cc2)c1	-25.0	20.9*	57.0*	26.4*	94.3*	105.6*	59.0*	84.5*	47.5*
CCOc1ccc(-c2c(C(=O)N/N=C/c3ccc(OC(C)C)cc3)nnn2-c2nonc2N)cc1	8.1	22.6*	5.9	21.3*	116.4*	117.6*	74.8*	46.4	36.8*
Cc1cccc(NC(=O)c2ncn3c2C(=O)N(C)CC3)c1	.	.	-20.5	.	9.4	.	.	.	.
O=[N+]([O-])c1ccccc1CCO	.	.	-27.2	.	8.0	.	.	.	.
CN1CCN(c2ccc(NC(=O)c3cccc(OCc4ccccc4)c3)cc2)CC1	-10.2	3.8	31.0	10.0	54.1*	60.5*	7.5	70.8*	13.2
COc1ccc(-c2ccc(C(=O)NCc3ccncc3)c3occc23)c(C)c1	.	.	27.8	.	1.5	.	.	.	.
Cc1ccc(Cn2nnc(C(=O)Nc3cccc(C)c3C)c2N)cc1	-10.1	37.9*	81.4*	37.6*	117.5*	123.5*	85.0*	86.6*	58.9*
COc1ccc(-c2csc(NC(=O)Cc3ccccc3F)n2)cc1OC	-15.9	7.0	34.3	2.1	10.2	.	.	.	.
